# Source: ChEMBL document CHEMBL1122569, “Synthesis and antiinflammatory activity of [(cycloalkylmethyl)phenyl]acetic acids and related compounds” (1984)
# What was measured:
# Rattus norvegicus [1] = assay: Analgesic activity on peroral administration against Scald induced pain in rat paw; format: functional; conditions: for ED50: Rattus norvegicus, po, read-out: ID50 (the source's name)
# In short: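 Male Wister Imamichi rats (~100 g), fasted 16 h. A hind paw was scalded at 57 °C for 6 s, then restimulated at 40 °C for 5 s. Compounds at 58–0.23 mg/kg in 0.5% tragacanth were given orally 2 h after scalding. Paw-lifting time over 30 s was recorded 1 and 2 h post-dose, and the mean used for % inhibition and ID50.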
# Rattus norvegicus [2] = assay: Antiinflammatory activity on peroral administration against carrageenan paw edema; format: functional; conditions: po, read-out: ID50 (the source's name)
# In short: (§1)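 Compound given; 30 min later 1% carrageenan in saline injected subcutaneously into the hind-paw plantar region. Paw volume measured just before and 3 h after carrageenan. ID50 from a least-squares regression line of percent inhibition against dose.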
# Rattus norvegicus [3] = assay: Analgesic activity on peroral administration against scald induced pain in rat paw; format: functional; conditions: po, read-out: ID50 (the source's name)
# In short: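 Male Wister Imamichi rats (about 100 g), fasted 16 h, had one hind paw scalded in 57 °C water for 6 s, then re-dipped in 40 °C water for 5 s. Oral dosing in 0.5% tragacanth (58–0.23 mg/kg) followed 2 h after scalding. Paw-lifting time within 30 s was scored 1 and 2 h post-dose. The mean of the two readings gave percent inhibition and ID50.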
# Rattus norvegicus [4] = assay: Gastric lesion activity on peroral administration in rat.; format: functional; conditions: po
# In short: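 Male Wister Imamichi rats (~120 g), fasted 16 h, dosed at 20–2.5 mg/kg. Killed 3.5 h later; stomachs opened along the greater curvature and rinsed with saline. Dark brown lesions of 0.5 mm length were counted under a stereomicroscope.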
# Cavia porcellus [5] = assay: Analgesic activity on peroral administration against Bradykinin induced pain in guinea pig paw; conditions: po
# Rattus norvegicus [6] = assay: Antiinflammatory activity on peroral administration in rat determined by Randall-Slelitto test; format: functional; conditions: po
# In short: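 Fasted male Wister Imamichi rats (60–90 g) received 20% brewer's yeast in the right hind paw. After 4 h, rats with pressure pain threshold below 10×30 g were dosed at 50–0.05 mg/kg. Animals were counted effective if the threshold rise exceeded twice the unmedicated control. ED50 by Litchfield–Wilcoxon.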
# Cavia porcellus [7] = assay: Antipyretic activity on peroral administration against LPS-induced fever in guinea pig.; format: functional; conditions: po, read-out: ID50 (the source's name)
# In short: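 Female Hartley guinea pigs (300–350 g), fasted 16 h. Fever induced with E. coli LPS at 1 µg/kg i.v. Compounds were dosed at 6.3–0.23 mg/kg. Rectal temperature was taken 1 and 2 h after dosing and the mean used. ID50 by least-squares regression of % inhibition on dose.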
# Rattus norvegicus [8] = assay: Antiinflammatory activity on peroral administration against adjuvant arthritis in rat.; format: functional; conditions: po, read-out: ID50 (the source's name)
# In short: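 Female Lewis rats (160–200 g) received complete Freund adjuvant (heat-killed M. tuberculosis, 1 mg/mL in liquid paraffin) in the right hind paw. Dosing was 5.0–0.04 mg/kg once daily, days 0–20. Injected-paw swelling was measured by water displacement (day before vs day 21), as % inhibition versus untreated control. ID50 by least-squares regression.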
# Rattus norvegicus [9] = assay: Antiinflammatory activity on peroral administration against carrageenan induced rat paw edema.; format: functional; conditions: po, read-out: ID50 (the source's name); in short: as §1
compound,measurement,setting,value
CC(C(=O)O)c1ccc(CC2CCC/C2=N/O)cc1 (stereo not given),ED50,Rattus norvegicus [1],4.9 mg/kg
same,ED50,Rattus norvegicus [2],1.3 mg/kg
O=C(O)Cc1ccc(CC2CCC/C2=N/O)cc1 (stereo not given),ED50,Rattus norvegicus [1],15 mg/kg
same,ED50,Rattus norvegicus [2],24.8 mg/kg
CC(C(=O)O)c1ccc(CC2CCCCC2=O)cc1 (stereo not given),ED50,Rattus norvegicus [1],9.1 mg/kg
same,ED50,Rattus norvegicus [2],1.2 mg/kg
CC(C(=O)O)c1ccc(/C=C2\CCCCCC2=O)cc1 (stereo not given),ED50,Rattus norvegicus [1],> 100 mg/kg
same,ED50,Rattus norvegicus [2],> 100 mg/kg
CC(C(=O)O)c1ccc(CC2CCCCCC2=O)cc1 (stereo not given),ED50,Rattus norvegicus [1],> 100 mg/kg
same,ED50,Rattus norvegicus [2],> 100 mg/kg
O=C(O)Cc1ccc(CC2CCCC/C2=N/O)cc1 (stereo not given),ED50,Rattus norvegicus [1],31.1 mg/kg
same,ED50,Rattus norvegicus [2],23.5 mg/kg
CC(C(=O)O)c1ccc(CC2CCCC2)cc1 (stereo not given),ED50,Rattus norvegicus [1],5.1 mg/kg
same,ED50,Rattus norvegicus [2],> 100 mg/kg
CC(C(=O)O)c1ccc(CC2CCCC/C2=N/O)cc1 (stereo not given),ED50,Rattus norvegicus [1],3.6 mg/kg
same,ED50,Rattus norvegicus [2],1.4 mg/kg
O=C(O)Cc1ccc(CC2CCCC2=O)cc1 (stereo not given),ED50,Rattus norvegicus [1],23 mg/kg
same,ED50,Rattus norvegicus [2],9.1 mg/kg
CC(C(=O)O)c1ccc(/C=C2\CCCC2=O)cc1 (stereo not given),ED50,Rattus norvegicus [1],1.3 mg/kg
same,ED50,Rattus norvegicus [2],1.5 mg/kg
CC(C(=O)O)c1ccc(CC2CCCCC/C2=N/O)cc1 (stereo not given),ED50,Rattus norvegicus [1],> 100 mg/kg
same,ED50,Rattus norvegicus [2],> 100 mg/kg
O=C(O)Cc1ccc(CC2CCCCC2=O)cc1 (stereo not given),ED50,Rattus norvegicus [1],53.8 mg/kg
same,ED50,Rattus norvegicus [2],45.7 mg/kg
CC(C)Cc1ccc(C(C)C(=O)O)cc1 (stereo not given) [IBUPROFEN],ED50,Rattus norvegicus [1],15.9 mg/kg
COc1ccc2c(c1)c(CC(=O)O)c(C)n2C(=O)c1ccc(Cl)cc1 [INDOMETHACIN],ED50,Rattus norvegicus [1],3.5 mg/kg
same,ED50,Rattus norvegicus [3],3.5 mg/kg
same,UD50,Rattus norvegicus [4],6.4 mg/kg
same,ED50,Rattus norvegicus [2],2.2 mg/kg
same,ED50,Cavia porcellus [5],8.3 mg/kg
same,ED50,Rattus norvegicus [6],2.8 mg/kg
same,ED50,Cavia porcellus [7],9.5 mg/kg
CC(C(=O)[O-])c1ccc(CC2CCCC2=O)cc1.[Na+] (stereo not given) [LOXOPROFEN SODIUM],ED50,Rattus norvegicus [8],0.59 mg/kg
same,ED50,Rattus norvegicus [1],0.76 mg/kg
same,UD50,Rattus norvegicus [4],16.1 mg/kg
same,ED50,Rattus norvegicus [2],1.2 mg/kg
same,ED50,Cavia porcellus [5],0.4 mg/kg
same,ED50,Rattus norvegicus [6],0.13 mg/kg
same,ED50,Cavia porcellus [7],0.76 mg/kg
CC(C(=O)O)c1ccc(CC2CCCC2=O)cc1 (stereo not given) [LOXOPROFEN],ED50,Rattus norvegicus [1],0.8 mg/kg
same,ED50,Rattus norvegicus [2],1.7 mg/kg
CC(C(=O)O)c1ccc(/C=C2\CCCCC2=O)cc1 (stereo not given) [PELUBIPROFEN],ED50,Rattus norvegicus [8],0.06 mg/kg
same,ID50,Rattus norvegicus [1],1.7 mg/kg
same,ED50,Rattus norvegicus [1],1.8 mg/kg
same,UD50,Rattus norvegicus [4],14.3 mg/kg
same,ED50,Rattus norvegicus [2],0.9 mg/kg
same,ED50,Cavia porcellus [5],4.5 mg/kg
same,ED50,Rattus norvegicus [9],1.2 mg/kg
same,ED50,Rattus norvegicus [6],0.94 mg/kg
same,ED50,Cavia porcellus [7],1.5 mg/kg
